Test results taken from ChEMBL document CHEMBL2346560, “Structure and function of a potent lipopolysaccharide-binding antimicrobial and anti-inflammatory peptide” (J Med Chem, 2013).
Converted amounts (≈) assume the structure as drawn. The source made the active and inactive calls. The rule behind the calls is not given here. Bridge positions count the residues as written; N and C are the ends. Peptide text beside a SMILES is read from it.

What was measured:
[1] = test system: RAW264.7; assay: Antiinflammatory activity in mouse RAW264.7 cells assessed as inhibition of LPS-induced JNK2 expression preincubated for 1 hr prior to LPS-challenge measured after 3 hrs by Western blotting analysis; type: functional, cell-based
Method in brief: (§1)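 RAW 264.7 cells (1 × 10^6/well) were serum-starved in RPMI-1640 for 16 h. They were pretreated with peptide (0, 5, 10, 20 µg/mL) for 1 h, then given LPS (E. coli 055:B5, 0 or 100 ng/mL) for 3 h. Cells were washed in ice-cold PBS, and cytoplasmic or nuclear fractions were blotted for TLR4, JNK, NF-κB p65 and β-actin. Control was LPS alone.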

[2] = Toxicity in human RBC assessed as induction of hemolysis at 25 ug/mL after 30 mins relative to control; type: cell-based, Erythrocyte; settings: red blood cells (RBC), read-out: Activity
Method in brief: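 Human red blood cells incubated with peptide. Hemoglobin release read as absorbance at 540 nm and expressed against 1% Triton X-100 as positive control.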

[3] = test system: Escherichia coli; assay: Bactericidal activity against Escherichia coli ATCC 25922 at 10 times MIC after 5 mins by colony counting assay (reference value: 47.7 CFU); type: functional
[4] = test system: Bacillus subtilis; assay: Antibacterial activity against Bacillus subtilis 6633 treated with PBS after 16 hrs by broth dilution method; type: functional; settings: Bacillus subtilis, 6633, 16 h
Method in brief: (§2)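 Salt sensitivity of the MIC. Peptide was tested in water, NaCl, CaCl2, MgCl2 or PBS (Na2HPO4-NaH2PO4, pH 7.4), with every salt at 150 mM. Values are means of three independent experiments, each run in duplicate.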

[5] = test system: Candida albicans; assay: Antifungal activity against Candida albicans ATCC 2002 treated with PBS after 16 hrs by broth dilution method; type: functional; settings: ATCC 2002, 16 h; method in brief: as §2
[6] = test system: Candida albicans; assay: Antifungal activity against ampicillin, benzylpencillin-resistant Candida albicans 080227710 after 16 hrs by broth dilution method; type: functional; settings: Candida albicans, 080227710, 16 h
Method in brief: (§3)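 MIC read-out, reported in µg/mL with µM equivalents. Each value is the mean of three independent experiments, each run in duplicate.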

[7] = test system: Escherichia coli; assay: Bactericidal activity against Escherichia coli ATCC 25922 at 10 times MIC after 60 mins by colony counting assay (reference value: 296 CFU); type: functional
[8] = test system: Escherichia coli; assay: Antibacterial activity against Escherichia coli ATCC 25922 after 16 hrs by broth dilution method; type: functional; settings: ATCC 25922, 16 h; method in brief: as §3
[9] = test system: Candida albicans; assay: Antifungal activity against ampicillin, benzylpencillin-resistant Candida albicans 08030809 after 16 hrs by broth dilution method; type: functional; settings: Candida albicans, 08030809, 16 h; method in brief: as §3
[10] = test system: Bacillus subtilis; assay: Antibacterial activity against Bacillus subtilis 6633 after 16 hrs by broth dilution method; type: functional; settings: Bacillus subtilis, 6633, 16 h
Method in brief: (§4)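 MIC determined by an earlier in-house method. Values are means of three independent experiments, each run in duplicate.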

[11] = test system: Pseudomonas aeruginosa; assay: Antibacterial activity against ampicillin, benzylpencillin-resistant Pseudomonas aeruginosa 08031205 after 16 hrs by broth dilution method; type: functional; settings: Pseudomonas aeruginosa, 08031205, 16 h; method in brief: as §3
[12] = test system: Staphylococcus aureus; assay: Antibacterial activity against Staphylococcus aureus ATCC 2592 treated with NaCl after 16 hrs by broth dilution method; type: functional; settings: ATCC 2592, 16 h; method in brief: as §2
[13] = test system: Lipopolysaccharide (LPS); assay: Binding affinity to Escherichia coli 055:B5 lipopolysaccharide by NMR titration assay
Method in brief: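 2D TOCSY NMR titration: peptide 2.5 mM in 95% H2O/TFE-d3 (6:4, v/v) with 5% D2O, pH 6.2, 25 °C, alone or with LPS from E. coli 055:B5 (2.5 mM : 1 µg and 2.5 mM : 5 µg). Readout is the ratio of amide proton peak heights, free versus LPS-bound, per residue.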

[14] = test system: RAW264.7; assay: Antiinflammatory activity in mouse RAW264.7 cells assessed as inhibition of LPS-induced IL6 production after 24 hrs by ELISA; type: functional, cell-based
Method in brief: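 RAW 264.7 cells (2 × 10^5) were plated and allowed to adhere. They were given peptide (2.5, 5, 10, 20 µg/mL) with or without LPS (E. coli 055:B5, 20 ng/mL) for 24 h. Supernatant TNF-α, IL-6 and MCP-1 were measured by ELISA at A450. Controls were LPS alone and untreated cells. Mean ± SEM of three separate experiments.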

[15] = test system: Escherichia coli; assay: Antibacterial activity against Escherichia coli 08A852 assessed as plasma membrane rupture after 30 mins by scanning electron microscopic analysis; type: functional, organism-based
Method in brief: (§5)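 E. coli (about 2 × 10^7 CFU/mL) was exposed to peptide at 1 × MIC, 37 °C, 30 min, beside an untreated control. Cells were pelleted, fixed in 2.5% buffered glutaraldehyde (4 °C, 2 h), post-fixed in 1% osmium tetroxide (2 h), dehydrated through graded ethanol, frozen in tert-butyl alcohol and vacuum-dried, then imaged by SEM.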

[16] = test system: Escherichia coli; assay: Antibacterial activity against Escherichia coli ATCC 25922 treated with NaCl after 16 hrs by broth dilution method; type: functional; settings: ATCC 25922, 16 h; method in brief: as §2
[17] = test system: Escherichia coli; assay: Antibacterial activity against Escherichia coli ATCC 25922 assessed as plasma membrane rupture after 30 mins by scanning electron microscopic analysis; type: functional, organism-based; method in brief: as §5
[18] = test system: Candida albicans; assay: Antifungal activity against Candida albicans ATCC 2002 treated with water after 16 hrs by broth dilution method; type: functional; settings: ATCC 2002, 16 h; method in brief: as §2
[19] = test system: RAW264.7; assay: Antiinflammatory activity in mouse RAW264.7 cells assessed as inhibition of LPS-induced JNK2 expression at 10 to 20 ug/mL preincubated for 1 hr prior to LPS-challenge measured after 3 hrs by Western blotting analysis; type: functional, cell-based; method in brief: as §1
[20] = test system: Escherichia coli; assay: Bactericidal activity against Escherichia coli ATCC 25922 at 5 times MIC after 10 mins by colony counting assay (reference value: 58.3 CFU); type: functional
[21] = test system: Bacillus subtilis; assay: Antibacterial activity against Bacillus subtilis 6633 treated with NaCl after 16 hrs by broth dilution method; type: functional; settings: Bacillus subtilis, 6633, 16 h; method in brief: as §2
[22] = test system: Pseudomonas aeruginosa; assay: Antibacterial activity against Pseudomonas aeruginosa ATCC 27853 after 16 hrs by broth dilution method; type: functional; settings: ATCC 27853, 16 h; method in brief: as §4
[23] = test system: Escherichia coli; assay: Bactericidal activity against Escherichia coli ATCC 25922 at 10 times MIC after 20 mins by colony counting assay (reference value: 79.3 CFU); type: functional
[24] = test system: Bacillus subtilis; assay: Antibacterial activity against Bacillus subtilis 6633 treated with water after 16 hrs by broth dilution method; type: functional; settings: Bacillus subtilis, 6633, 16 h; method in brief: as §2
[25] = test system: RAW264.7; assay: Cytotoxicity against mouse RAW264.7 cells at 200 ug/mL after 24 hrs by MTT assay relative to control; type: cell-based; settings: raw264.7, 24 h
[26] = test system: Escherichia coli; assay: Bactericidal activity against Escherichia coli ATCC 25922 at 10 times MIC after 120 mins by colony counting assay (reference value: 1868.3 CFU); type: functional
[27] = test system: Escherichia coli; assay: Bactericidal activity against Escherichia coli ATCC 25922 at MIC after 60 mins by colony counting assay (reference value: 296 CFU); type: functional

CC[C@H](C)[C@H](NC(=O)[C@H](Cc1cnc[nH]1)NC(=O)[C@H](CO)NC(=O)[C@@H](NC(=O)[C@@H](NC(=O)[C@@H](NC(=O)[C@@H](NC(=O)[C@H](CCCNC(=N)N)NC(=O)[C@H](CC(C)C)NC(=O)[C@H](CCCCN)NC(=O)[C@H](CCC(=O)O)NC(=O)[C@H](CCCCN)NC(=O)[C@H](CC(C)C)NC(=O)[C@H](CCCCN)NC(=O)[C@@H]1CSSC[C@H](NC(=O)[C@H](CCCCN)NC(=O)[C@@H](N)CCCNC(=N)N)C(=O)N[C@@H](CC(N)=O)C(=O)N[C@@H](Cc2ccccc2)C(=O)N[C@@H](CC(C)C)C(=O)N1)[C@@H](C)O)C(C)C)[C@@H](C)CC)[C@@H](C)O)C(=O)N[C@@H](CC(=O)O)C(=O)N[C@@H](CCCCN)C(=O)N[C@H](C(=O)N[C@@H](CC(C)C)C(=O)N[C@@H](CCCNC(=N)N)C(=O)N1CCC[C@H]1C(=O)N[C@@H](CCC(N)=O)C(=O)NCC(=O)O)C(C)C (H-RKCNFLCKLKEKLRTVITSHIDKVLRPQG-OH; disulfide 3-7)
inhibition [1]: Dose-dependent effect | hemolysis at 0.5 h, 25 ug/mL [2]: 3.5% | CFU [3]: 11.3 | MIC [4]: > 100 µg/mL | MIC [5]: 2.35 µg/mL (≈ 0.686 µM) | MIC [6]: 5.48 µM (≈ 18.8 µg/mL) | CFU [7]: 0 | MIC [8]: 1.37 µM (≈ 4.69 µg/mL) | MIC [9]: 1.37 µM (≈ 4.69 µg/mL) | MIC [10]: > 100 µg/mL | MIC [11]: 2.74 µM (≈ 9.38 µg/mL) | MIC [12]: 4.69 µg/mL (≈ 1.37 µM) | Activity [13]: Active | inhibition [14]: Dose-dependent effect | Activity [15]: Active | MIC [16]: 2.35 µg/mL (≈ 0.686 µM) | Activity [17]: Active | MIC [18]: 4.69 µg/mL (≈ 1.37 µM) | inhibition [19]: Active | CFU [20]: 10 | MIC [21]: 75 µg/mL (≈ 21.9 µM) | MIC [22]: 5.48 µM (≈ 18.8 µg/mL) | CFU [23]: 0 | MIC [24]: > 100 µg/mL | Activity [25]: 5.1% | CFU [26]: 0 | CFU [27]: 0
